In the M2OR odorant receptor database:
Residue numbers refer to the chain shown, from its start.

Assays:
Details in all cases: stereoisomer not certain
OR51B5 (Homo sapiens) = target: T1, OR51B5 (Homo sapiens) (UniProt Q9H339)
T1 sequence (whole entry): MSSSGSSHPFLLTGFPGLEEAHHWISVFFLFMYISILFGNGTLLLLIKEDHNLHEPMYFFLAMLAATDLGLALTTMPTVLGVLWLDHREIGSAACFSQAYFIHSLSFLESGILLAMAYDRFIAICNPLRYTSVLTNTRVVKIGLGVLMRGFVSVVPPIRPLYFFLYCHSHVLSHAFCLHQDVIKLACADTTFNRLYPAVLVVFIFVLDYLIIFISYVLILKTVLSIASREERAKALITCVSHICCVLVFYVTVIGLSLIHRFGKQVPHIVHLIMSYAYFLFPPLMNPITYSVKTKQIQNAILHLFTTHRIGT
How it was run: (§1)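 Each entry records the cell line, G-protein, co-transfected protein and tags used. Methods varied with the source, often transient luciferase assays in mammalian cell lines. A receptor–molecule pair is called responsive (active) if the original authors judged its signal statistically different from baseline and non-responsive (inactive) otherwise.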

OR4N4 (Homo sapiens) = target: T2, OR4N4 (Homo sapiens) (UniProt Q8N0Y3)
T2 sequence (whole entry): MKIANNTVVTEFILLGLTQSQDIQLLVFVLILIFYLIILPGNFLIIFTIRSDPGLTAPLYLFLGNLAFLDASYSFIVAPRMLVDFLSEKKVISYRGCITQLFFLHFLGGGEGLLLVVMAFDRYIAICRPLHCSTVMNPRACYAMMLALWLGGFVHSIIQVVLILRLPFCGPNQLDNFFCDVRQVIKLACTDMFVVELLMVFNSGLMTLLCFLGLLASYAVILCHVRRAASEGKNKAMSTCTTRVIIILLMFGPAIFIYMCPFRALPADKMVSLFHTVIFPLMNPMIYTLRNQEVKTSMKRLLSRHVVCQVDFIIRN
How it was run: as §1

OR4N4C (Homo sapiens) = OR4N4C (Homo sapiens) (UniProt A0A096LPK9)
How it was run: as §1

OR4N5 (Homo sapiens) = target: T3, OR4N5 (Homo sapiens) (UniProt Q8IXE1)
T3 sequence (whole entry): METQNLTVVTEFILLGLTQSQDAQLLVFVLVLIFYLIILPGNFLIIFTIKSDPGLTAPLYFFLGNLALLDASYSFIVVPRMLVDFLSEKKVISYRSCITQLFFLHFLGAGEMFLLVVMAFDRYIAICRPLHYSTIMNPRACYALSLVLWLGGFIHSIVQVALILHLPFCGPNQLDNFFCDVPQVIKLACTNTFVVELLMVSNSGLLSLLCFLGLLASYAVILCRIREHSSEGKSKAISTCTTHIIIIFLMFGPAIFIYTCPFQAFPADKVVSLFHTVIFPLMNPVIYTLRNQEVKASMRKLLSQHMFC
How it was run: as §1

OR4P4 (Homo sapiens) = target: T4, OR4P4 (Homo sapiens) (UniProt Q8NGL7)
T4 sequence (whole entry): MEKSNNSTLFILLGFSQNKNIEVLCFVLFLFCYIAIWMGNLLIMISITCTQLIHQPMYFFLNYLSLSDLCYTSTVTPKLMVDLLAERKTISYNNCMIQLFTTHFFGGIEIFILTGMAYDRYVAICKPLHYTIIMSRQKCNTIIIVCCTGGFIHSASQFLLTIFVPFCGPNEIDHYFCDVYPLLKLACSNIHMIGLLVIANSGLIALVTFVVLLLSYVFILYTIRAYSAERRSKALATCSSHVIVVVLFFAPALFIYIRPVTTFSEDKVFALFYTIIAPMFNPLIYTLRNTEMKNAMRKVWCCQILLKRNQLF
How it was run: as §1

OR4Q2 (Homo sapiens) = OR4Q2 (Homo sapiens) (UniProt P0C623)
How it was run: as §1

OR4Q3 (Homo sapiens) = target: T5, OR4Q3 (Homo sapiens) (UniProt Q8NH05)
T5 sequence (whole entry): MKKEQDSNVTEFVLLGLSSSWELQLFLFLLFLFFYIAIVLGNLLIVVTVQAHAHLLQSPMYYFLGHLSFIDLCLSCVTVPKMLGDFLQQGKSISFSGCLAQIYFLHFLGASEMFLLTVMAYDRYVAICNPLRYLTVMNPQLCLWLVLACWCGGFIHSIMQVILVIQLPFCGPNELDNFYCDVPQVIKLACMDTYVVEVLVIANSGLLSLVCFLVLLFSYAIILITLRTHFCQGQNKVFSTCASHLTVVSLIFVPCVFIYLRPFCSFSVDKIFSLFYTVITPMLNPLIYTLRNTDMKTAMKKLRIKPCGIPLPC
How it was run: as §1

OR4S1 (Homo sapiens) = target: T6, OR4S1 (Homo sapiens) (UniProt Q8NGB4)
T6 sequence (whole entry): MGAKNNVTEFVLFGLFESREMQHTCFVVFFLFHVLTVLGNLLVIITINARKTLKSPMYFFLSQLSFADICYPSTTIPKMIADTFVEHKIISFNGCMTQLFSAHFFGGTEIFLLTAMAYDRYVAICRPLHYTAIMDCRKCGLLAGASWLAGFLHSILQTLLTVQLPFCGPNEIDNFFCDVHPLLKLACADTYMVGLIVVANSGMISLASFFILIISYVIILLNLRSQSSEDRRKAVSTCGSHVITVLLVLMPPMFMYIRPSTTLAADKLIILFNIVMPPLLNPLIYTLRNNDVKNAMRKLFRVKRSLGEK
How it was run: as §1

OR4S2 (Homo sapiens) = target: T7, OR4S2 (Homo sapiens) (UniProt Q8NH73)
T7 sequence (whole entry): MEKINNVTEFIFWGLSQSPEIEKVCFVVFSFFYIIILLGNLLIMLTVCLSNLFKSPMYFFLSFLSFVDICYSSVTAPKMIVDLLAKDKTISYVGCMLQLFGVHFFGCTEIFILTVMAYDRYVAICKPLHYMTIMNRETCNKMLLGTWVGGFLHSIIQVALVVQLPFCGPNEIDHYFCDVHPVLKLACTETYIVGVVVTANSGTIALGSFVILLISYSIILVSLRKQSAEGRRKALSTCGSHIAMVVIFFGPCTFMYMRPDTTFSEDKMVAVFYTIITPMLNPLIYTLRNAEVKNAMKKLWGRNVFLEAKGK
How it was run: as §1

OR4X1 (Homo sapiens) = target: T8, OR4X1 (Homo sapiens) (UniProt Q8NH49)
T8 sequence (whole entry): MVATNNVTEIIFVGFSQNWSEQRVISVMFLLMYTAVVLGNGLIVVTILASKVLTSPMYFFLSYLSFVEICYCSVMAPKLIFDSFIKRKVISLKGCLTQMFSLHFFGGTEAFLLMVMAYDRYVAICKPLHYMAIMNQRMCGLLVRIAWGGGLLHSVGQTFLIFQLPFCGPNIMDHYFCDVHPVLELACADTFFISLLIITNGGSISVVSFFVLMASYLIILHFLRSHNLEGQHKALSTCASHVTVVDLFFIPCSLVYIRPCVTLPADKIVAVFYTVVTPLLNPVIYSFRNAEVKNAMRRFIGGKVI
How it was run: as §1

OR4X2 (Homo sapiens) = target: T9, OR4X2 (Homo sapiens) (UniProt Q8NGF9)
T9 sequence (whole entry): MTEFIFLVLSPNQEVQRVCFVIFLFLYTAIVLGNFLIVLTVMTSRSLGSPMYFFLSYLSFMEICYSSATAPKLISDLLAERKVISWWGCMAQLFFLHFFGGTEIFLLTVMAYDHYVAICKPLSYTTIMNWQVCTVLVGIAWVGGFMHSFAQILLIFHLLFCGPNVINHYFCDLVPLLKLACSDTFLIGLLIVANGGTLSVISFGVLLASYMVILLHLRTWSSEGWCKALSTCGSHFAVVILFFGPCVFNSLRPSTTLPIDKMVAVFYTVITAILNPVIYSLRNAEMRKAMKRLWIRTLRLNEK
How it was run: as §1

OR51A2 (Homo sapiens) = target: T10, OR51A2 (Homo sapiens) (UniProt Q8NGJ7)
T10 sequence (whole entry): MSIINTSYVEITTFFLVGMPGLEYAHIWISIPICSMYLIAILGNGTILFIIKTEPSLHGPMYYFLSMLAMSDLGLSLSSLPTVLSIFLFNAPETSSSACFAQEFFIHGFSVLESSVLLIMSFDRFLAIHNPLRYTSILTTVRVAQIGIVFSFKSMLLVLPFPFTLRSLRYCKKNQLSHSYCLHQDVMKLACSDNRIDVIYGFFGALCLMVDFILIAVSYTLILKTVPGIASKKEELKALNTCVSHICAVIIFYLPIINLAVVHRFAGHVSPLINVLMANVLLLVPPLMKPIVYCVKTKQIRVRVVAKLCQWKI
How it was run: as §1

OR51A4 (Homo sapiens) = target: T11, OR51A4 (Homo sapiens) (UniProt Q8NGJ6)
T11 sequence (whole entry): T10 sequence (whole entry) with G59E, T94I, S97N, S167N, P227L, E235Q, G267R, M288T, K289N, W311R
How it was run: as §1

OR51A7 (Homo sapiens) = target: T12, OR51A7 (Homo sapiens) (UniProt Q8NH64)
T12 sequence (whole entry): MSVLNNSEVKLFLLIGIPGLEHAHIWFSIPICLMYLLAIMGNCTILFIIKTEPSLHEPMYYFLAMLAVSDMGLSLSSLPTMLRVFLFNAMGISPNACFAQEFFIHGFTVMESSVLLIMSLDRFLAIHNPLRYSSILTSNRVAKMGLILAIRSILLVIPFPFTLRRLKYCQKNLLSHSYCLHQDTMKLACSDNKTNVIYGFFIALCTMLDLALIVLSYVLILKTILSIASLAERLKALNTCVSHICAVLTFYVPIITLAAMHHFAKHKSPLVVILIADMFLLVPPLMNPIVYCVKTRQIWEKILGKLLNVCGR
How it was run: as §1

OR51B2 (Homo sapiens) = target: T13, OR51B2 (Homo sapiens) (UniProt Q9Y5P1)
T13 sequence (whole entry): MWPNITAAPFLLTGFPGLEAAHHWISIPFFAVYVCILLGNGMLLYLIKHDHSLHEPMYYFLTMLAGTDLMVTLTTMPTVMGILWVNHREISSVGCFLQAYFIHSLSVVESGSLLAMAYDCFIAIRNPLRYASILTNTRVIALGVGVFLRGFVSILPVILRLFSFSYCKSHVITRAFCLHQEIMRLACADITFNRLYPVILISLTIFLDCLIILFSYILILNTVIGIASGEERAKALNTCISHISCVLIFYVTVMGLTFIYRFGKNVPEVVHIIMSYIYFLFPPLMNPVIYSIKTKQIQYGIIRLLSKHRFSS
How it was run: as §1

OR51B4 (Homo sapiens) = target: T14, OR51B4 (Homo sapiens) (UniProt Q9Y5P0)
T14 sequence (whole entry): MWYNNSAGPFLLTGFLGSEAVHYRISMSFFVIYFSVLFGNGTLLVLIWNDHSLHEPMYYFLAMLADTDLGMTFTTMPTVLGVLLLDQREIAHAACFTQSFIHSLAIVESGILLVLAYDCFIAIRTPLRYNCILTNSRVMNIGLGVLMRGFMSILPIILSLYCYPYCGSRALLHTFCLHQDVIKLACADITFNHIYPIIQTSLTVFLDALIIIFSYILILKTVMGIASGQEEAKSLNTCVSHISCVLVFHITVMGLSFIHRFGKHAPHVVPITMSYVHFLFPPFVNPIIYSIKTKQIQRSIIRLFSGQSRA
How it was run: as §1

OR51B6 (Homo sapiens) = target: T15, OR51B6 (Homo sapiens) (UniProt Q9H340)
T15 sequence (whole entry): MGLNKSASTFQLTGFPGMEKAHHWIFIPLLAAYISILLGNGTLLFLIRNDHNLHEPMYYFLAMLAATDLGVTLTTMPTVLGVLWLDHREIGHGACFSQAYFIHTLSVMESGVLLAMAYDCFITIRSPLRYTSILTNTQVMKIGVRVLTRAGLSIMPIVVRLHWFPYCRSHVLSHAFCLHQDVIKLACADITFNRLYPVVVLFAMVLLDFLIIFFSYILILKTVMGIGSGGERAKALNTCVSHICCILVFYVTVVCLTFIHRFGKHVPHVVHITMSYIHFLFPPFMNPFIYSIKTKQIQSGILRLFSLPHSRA
How it was run: as §1

Chain of OR4Q2 (Homo sapiens) (P0C623 as listed by the source): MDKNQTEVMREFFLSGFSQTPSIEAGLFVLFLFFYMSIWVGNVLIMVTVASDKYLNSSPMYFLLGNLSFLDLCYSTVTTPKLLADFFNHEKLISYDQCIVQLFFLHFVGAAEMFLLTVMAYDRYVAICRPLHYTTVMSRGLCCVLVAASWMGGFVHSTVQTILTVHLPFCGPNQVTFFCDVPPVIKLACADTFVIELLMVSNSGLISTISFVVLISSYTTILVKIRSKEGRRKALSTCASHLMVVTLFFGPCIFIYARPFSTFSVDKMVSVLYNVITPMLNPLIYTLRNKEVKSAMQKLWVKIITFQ
Chain of OR4N4C (Homo sapiens) (A0A096LPK9 whole entry): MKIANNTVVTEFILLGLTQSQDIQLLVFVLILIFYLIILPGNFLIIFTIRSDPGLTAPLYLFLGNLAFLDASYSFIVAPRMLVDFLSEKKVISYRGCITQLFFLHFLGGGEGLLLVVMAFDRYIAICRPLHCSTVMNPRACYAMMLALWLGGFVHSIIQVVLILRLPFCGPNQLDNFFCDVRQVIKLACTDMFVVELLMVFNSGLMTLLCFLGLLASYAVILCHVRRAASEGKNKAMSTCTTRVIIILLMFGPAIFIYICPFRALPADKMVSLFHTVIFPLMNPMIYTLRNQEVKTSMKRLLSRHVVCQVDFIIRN

CC(=O)O
odorant receptor agonist call (OR51B5 (Homo sapiens)): inactive

Cc1cnc(C)cn1
odorant receptor agonist call (OR51B5 (Homo sapiens)): inactive

CC(=O)c1c(C)c([N+](=O)[O-])c(C(C)(C)C)c([N+](=O)[O-])c1C
odorant receptor agonist call (OR4N4 (Homo sapiens)): inactive
odorant receptor agonist call (OR4N4C (Homo sapiens)): inactive
odorant receptor agonist call (OR4N5 (Homo sapiens)): inactive
odorant receptor agonist call (OR4P4 (Homo sapiens)): inactive
odorant receptor agonist call (OR4Q2 (Homo sapiens)): inactive
odorant receptor agonist call (OR4Q3 (Homo sapiens)): inactive
odorant receptor agonist call (OR4S1 (Homo sapiens)): inactive
odorant receptor agonist call (OR4S2 (Homo sapiens)): inactive
odorant receptor agonist call (OR4X1 (Homo sapiens)): inactive
odorant receptor agonist call (OR4X2 (Homo sapiens)): inactive
odorant receptor agonist call (OR51A2 (Homo sapiens)): inactive
odorant receptor agonist call (OR51A4 (Homo sapiens)): inactive
odorant receptor agonist call (OR51A7 (Homo sapiens)): inactive
odorant receptor agonist call (OR51B2 (Homo sapiens)): inactive
odorant receptor agonist call (OR51B4 (Homo sapiens)): inactive
odorant receptor agonist call (OR51B5 (Homo sapiens)): inactive
odorant receptor agonist call (OR51B6 (Homo sapiens)): inactive

CCCCCCCCCCCC(=O)O
odorant receptor agonist call (OR51B5 (Homo sapiens)): active

CCCCCCCCCCCCCCCCCC(=O)OC
odorant receptor agonist call (OR51B5 (Homo sapiens)): inactive

CC(C)=CCCC(C)=CCO
odorant receptor agonist call (OR4X2 (Homo sapiens)): inactive
odorant receptor agonist call (OR51B5 (Homo sapiens)): inactive
